Reference: ChEMBL document CHEMBL4689842, “EUbOPEN Chemogenomics Library wave 1” (2021)

Assays:
Type in all cases: toxicity, cell-based
HEK-293T = assay: Multiplex assay against HEK293T; settings: human
Summary of the method: (§1)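 Live cells were stained at seeding with Hoechst33342, BioTracker Green Microtubule Cytoskeleton Dye, MitoTracker Red and Annexin V Alexa Fluor 680, then imaged on a CQ1 microscope at 37°C and 5% CO2 after compound addition. CellPathfinder machine-learning gating split cells into Hoechst high-intensity objects or normal cells. Normal cells were split into healthy, pyknosed or fragmented nuclei, and pyknosed cells into mitotic or apoptotic. Tubulin, mitochondrial-mass and membrane-permeability phenotypes are per cents of healthy-nucleus cells.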

Fibroblast = assay: Multiplex assay against human fibroblast; summary of the method: as §1
U2OS = assay: Multiplex assay against U2OS; settings: human; summary of the method: as §1
[1] = 12 h, 1 µM, compound concentration 1 uM, replicate 1
[2] = 12 h, 1 µM, compound concentration 1 uM, replicate 2
[3] = 12 h, 10 µM, compound concentration 10 uM, replicate 1
[4] = 12 h, 10 µM, compound concentration 10 uM, replicate 2
[5] = 24 h, 1 µM, compound concentration 1 uM, replicate 1
[6] = 24 h, 1 µM, compound concentration 1 uM, replicate 2
[7] = 24 h, 10 µM, compound concentration 10 uM, replicate 1
[8] = 24 h, 10 µM, compound concentration 10 uM, replicate 2
[9] = 48 h, 1 µM, compound concentration 1 uM, replicate 1
[10] = 48 h, 1 µM, compound concentration 1 uM, replicate 2
[11] = 48 h, 10 µM, compound concentration 10 uM, replicate 1
[12] = 48 h, 10 µM, compound concentration 10 uM, replicate 2

CC(C)C[C@H](NC(=O)[C@H](Cc1ccccc1)NC(=O)CNC(=O)CNC(=O)[C@@H](N)Cc1ccc(O)cc1)C(=O)O [ENKEPHALIN]
Population Apoptotic (%) (HEK-293T; [1]): 45% | Population Healthy Nuclei (%) (HEK-293T; [1]): 23% | Population Mitochondria Different-Phenotype (%) (HEK-293T; [1]): 76% | Population Mitotic Cells (%) (HEK-293T; [1]): 54% | Population Pyknosed Nuclei (%) (HEK-293T; [1]): 60% | Total Cell Count (HEK-293T; [1]): 175 | Population Apoptotic (%) (HEK-293T; [2]): 9% | Population Healthy Nuclei (%) (HEK-293T; [2]): 50% | Population Mitotic Cells (%) (HEK-293T; [2]): 90% | Population Pyknosed Nuclei (%) (HEK-293T; [2]): 43% | Total Cell Count (HEK-293T; [2]): 229 | Population Apoptotic (%) (HEK-293T; [3]): 40% | Population Healthy Nuclei (%) (HEK-293T; [3]): 32% | Population Mitochondria Different-Phenotype (%) (HEK-293T; [3]): 84% | Population Mitotic Cells (%) (HEK-293T; [3]): 60% | Population Pyknosed Nuclei (%) (HEK-293T; [3]): 57% | Total Cell Count (HEK-293T; [3]): 230 | Population Apoptotic (%) (HEK-293T; [4]): 9% | Population Healthy Nuclei (%) (HEK-293T; [4]): 45% | Population Mitotic Cells (%) (HEK-293T; [4]): 90% | Population Pyknosed Nuclei (%) (HEK-293T; [4]): 50% | Total Cell Count (HEK-293T; [4]): 271 | Population Healthy Nuclei (%) (HEK-293T; [5]): 21% | Population Mitochondria Different-Phenotype (%) (HEK-293T; [5]): 41% | Population Normal (%) (HEK-293T; [5]): 80% | Population Pyknosed Nuclei (%) (HEK-293T; [5]): 60% | Total Cell Count (HEK-293T; [5]): 175 | Population Apoptotic (%) (HEK-293T; [6]): 10% | Population Healthy Nuclei (%) (HEK-293T; [6]): 66% | Population Mitotic Cells (%) (HEK-293T; [6]): 89% | Population Pyknosed Nuclei (%) (HEK-293T; [6]): 28% | Total Cell Count (HEK-293T; [6]): 294 | Population Healthy Nuclei (%) (HEK-293T; [7]): 45% | Population Hoechst High Intensity Objects (%) (HEK-293T; [7]): 14% | Population Mitotic Cells (%) (HEK-293T; [7]): 51% | Population Normal (%) (HEK-293T; [7]): 85% | Population Pyknosed Nuclei (%) (HEK-293T; [7]): 45% | Total Cell Count (HEK-293T; [7]): 250 | Population Apoptotic (%) (HEK-293T; [8]): 7% | Population Healthy Nuclei (%) (HEK-293T; [8]): 71% | Population Mitotic Cells (%) (HEK-293T; [8]): 92% | Population Pyknosed Nuclei (%) (HEK-293T; [8]): 23% | Total Cell Count (HEK-293T; [8]): 374 | Population Healthy Nuclei (%) (HEK-293T; [9]): 32% | Population Hoechst High Intensity Objects (%) (HEK-293T; [9]): 25% | Population Mitochondria Different-Phenotype (%) (HEK-293T; [9]): 26% | Population Mitotic Cells (%) (HEK-293T; [9]): 51% | Population Normal (%) (HEK-293T; [9]): 74% | Population Pyknosed Nuclei (%) (HEK-293T; [9]): 46% | Total Cell Count (HEK-293T; [9]): 212 | Population Apoptotic (%) (HEK-293T; [10]): 9% | Population Healthy Nuclei (%) (HEK-293T; [10]): 82% | Population Mitotic Cells (%) (HEK-293T; [10]): 90% | Population Pyknosed Nuclei (%) (HEK-293T; [10]): 11% | Total Cell Count (HEK-293T; [10]): 546 | Population Apoptotic (%) (HEK-293T; [11]): 40% | Population Healthy Nuclei (%) (HEK-293T; [11]): 62% | Population Mitochondria Different-Phenotype (%) (HEK-293T; [11]): 22% | Population Mitotic Cells (%) (HEK-293T; [11]): 60% | Population Pyknosed Nuclei (%) (HEK-293T; [11]): 27% | Total Cell Count (HEK-293T; [11]): 327 | Population Apoptotic (%) (HEK-293T; [12]): 18% | Population Healthy Nuclei (%) (HEK-293T; [12]): 85% | Population Mitochondria Different-Phenotype (%) (HEK-293T; [12]): 4% | Population Mitotic Cells (%) (HEK-293T; [12]): 82% | Population Pyknosed Nuclei (%) (HEK-293T; [12]): 8% | Total Cell Count (HEK-293T; [12]): 620 | Population Apoptotic (%) (Fibroblast; [1]): 68% | Population Healthy Nuclei (%) (Fibroblast; [1]): 53% | Population Membrane Permeable-Phenotype (%) (Fibroblast; [1]): 26% | Population Mitotic Cells (%) (Fibroblast; [1]): 31% | Population Pyknosed Nuclei (%) (Fibroblast; [1]): 20% | Population Tubulin-Different-Phenotype (%) (Fibroblast; [1]): 57% | Total Cell Count (Fibroblast; [1]): 95 | Population Healthy Nuclei (%) (Fibroblast; [2]): 82% | Population Pyknosed Nuclei (%) (Fibroblast; [2]): 5% | Population Tubulin-Different-Phenotype (%) (Fibroblast; [2]): 34% | Total Cell Count (Fibroblast; [2]): 70 | Population Apoptotic (%) (Fibroblast; [3]): 76% | Population Healthy Nuclei (%) (Fibroblast; [3]): 39% | Population Membrane Permeable-Phenotype (%) (Fibroblast; [3]): 27% | Population Mitotic Cells (%) (Fibroblast; [3]): 23% | Population Pyknosed Nuclei (%) (Fibroblast; [3]): 32% | Total Cell Count (Fibroblast; [3]): 130 | Population Healthy Nuclei (%) (Fibroblast; [4]): 86% | Population Tubulin-Different-Phenotype (%) (Fibroblast; [4]): 11% | Total Cell Count (Fibroblast; [4]): 62 | Population Healthy Nuclei (%) (Fibroblast; [5]): 47% | Population Membrane Permeable-Phenotype (%) (Fibroblast; [5]): 23% | Population Pyknosed Nuclei (%) (Fibroblast; [5]): 26% | Population Tubulin-Different-Phenotype (%) (Fibroblast; [5]): 34% | Total Cell Count (Fibroblast; [5]): 111 | Population Healthy Nuclei (%) (Fibroblast; [6]): 84% | Population Pyknosed Nuclei (%) (Fibroblast; [6]): 5% | Population Tubulin-Different-Phenotype (%) (Fibroblast; [6]): 31% | Total Cell Count (Fibroblast; [6]): 68 | Population Apoptotic (%) (Fibroblast; [7]): 60% | Population Healthy Nuclei (%) (Fibroblast; [7]): 52% | Population Membrane Permeable-Phenotype (%) (Fibroblast; [7]): 35% | Population Mitotic Cells (%) (Fibroblast; [7]): 40% | Population Pyknosed Nuclei (%) (Fibroblast; [7]): 22% | Total Cell Count (Fibroblast; [7]): 129 | Population Healthy Nuclei (%) (Fibroblast; [8]): 86% | Population Pyknosed Nuclei (%) (Fibroblast; [8]): 7% | Population Tubulin-Different-Phenotype (%) (Fibroblast; [8]): 15% | Total Cell Count (Fibroblast; [8]): 86 | Population Apoptotic (%) (Fibroblast; [9]): 63% | Population Healthy Nuclei (%) (Fibroblast; [9]): 45% | Population Membrane Permeable-Phenotype (%) (Fibroblast; [9]): 15% | Population Pyknosed Nuclei (%) (Fibroblast; [9]): 22% | Total Cell Count (Fibroblast; [9]): 96 | Population Apoptotic (%) (Fibroblast; [10]): 100% | Population Healthy Nuclei (%) (Fibroblast; [10]): 73% | Population Membrane Permeable-Phenotype (%) (Fibroblast; [10]): 22% | Population Mitotic Cells (%) (Fibroblast; [10]): 0% | Population Pyknosed Nuclei (%) (Fibroblast; [10]): 1% | Total Cell Count (Fibroblast; [10]): 81 | Population Apoptotic (%) (Fibroblast; [11]): 35% | Population Healthy Nuclei (%) (Fibroblast; [11]): 59% | Population Membrane Permeable-Phenotype (%) (Fibroblast; [11]): 26% | Population Mitotic Cells (%) (Fibroblast; [11]): 64% | Population Pyknosed Nuclei (%) (Fibroblast; [11]): 12% | Population Tubulin-Different-Phenotype (%) (Fibroblast; [11]): 31% | Total Cell Count (Fibroblast; [11]): 130 | Population Healthy Nuclei (%) (Fibroblast; [12]): 76% | Population Membrane Permeable-Phenotype (%) (Fibroblast; [12]): 18% | Population Mitotic Cells (%) (Fibroblast; [12]): 0% | Population Pyknosed Nuclei (%) (Fibroblast; [12]): 0% | Population Tubulin-Different-Phenotype (%) (Fibroblast; [12]): 24% | Total Cell Count (Fibroblast; [12]): 118 | Population Healthy Nuclei (%) (U2OS; [1]): 77% | Population Pyknosed Nuclei (%) (U2OS; [1]): 10% | Population Tubulin-Different-Phenotype (%) (U2OS; [1]): 9% | Total Cell Count (U2OS; [1]): 216 | Population Healthy Nuclei (%) (U2OS; [2]): 82% | Population Pyknosed Nuclei (%) (U2OS; [2]): 5% | Population Tubulin-Different-Phenotype (%) (U2OS; [2]): 34% | Total Cell Count (U2OS; [2]): 70 | Population Healthy Nuclei (%) (U2OS; [3]): 78% | Population Pyknosed Nuclei (%) (U2OS; [3]): 11% | Population Tubulin-Different-Phenotype (%) (U2OS; [3]): 9% | Total Cell Count (U2OS; [3]): 148 | Population Healthy Nuclei (%) (U2OS; [4]): 86% | Population Tubulin-Different-Phenotype (%) (U2OS; [4]): 11% | Total Cell Count (U2OS; [4]): 62 | Population Healthy Nuclei (%) (U2OS; [5]): 82% | Population Pyknosed Nuclei (%) (U2OS; [5]): 9% | Population Tubulin-Different-Phenotype (%) (U2OS; [5]): 9% | Total Cell Count (U2OS; [5]): 218 | Population Healthy Nuclei (%) (U2OS; [6]): 84% | Population Pyknosed Nuclei (%) (U2OS; [6]): 5% | Population Tubulin-Different-Phenotype (%) (U2OS; [6]): 31% | Total Cell Count (U2OS; [6]): 68 | Population Healthy Nuclei (%) (U2OS; [7]): 80% | Population Pyknosed Nuclei (%) (U2OS; [7]): 10% | Total Cell Count (U2OS; [7]): 174 | Population Healthy Nuclei (%) (U2OS; [8]): 86% | Population Pyknosed Nuclei (%) (U2OS; [8]): 7% | Population Tubulin-Different-Phenotype (%) (U2OS; [8]): 15% | Total Cell Count (U2OS; [8]): 86 | Population Healthy Nuclei (%) (U2OS; [9]): 87% | Population Pyknosed Nuclei (%) (U2OS; [9]): 7% | Total Cell Count (U2OS; [9]): 229 | Population Healthy Nuclei (%) (U2OS; [10]): 92% | Population Tubulin-Different-Phenotype (%) (U2OS; [10]): 31% | Total Cell Count (U2OS; [10]): 80 | Population Healthy Nuclei (%) (U2OS; [11]): 84% | Population Pyknosed Nuclei (%) (U2OS; [11]): 8% | Population Tubulin-Different-Phenotype (%) (U2OS; [11]): 5% | Total Cell Count (U2OS; [11]): 251 | Population Healthy Nuclei (%) (U2OS; [12]): 85% | Population Pyknosed Nuclei (%) (U2OS; [12]): 6% | Population Tubulin-Different-Phenotype (%) (U2OS; [12]): 15% | Total Cell Count (U2OS; [12]): 131
